One test concerns the target T1, Histone deacetylase HD2 (Zea mays, UniProt Q94F81).
T1 sequence (Q94F81 whole entry): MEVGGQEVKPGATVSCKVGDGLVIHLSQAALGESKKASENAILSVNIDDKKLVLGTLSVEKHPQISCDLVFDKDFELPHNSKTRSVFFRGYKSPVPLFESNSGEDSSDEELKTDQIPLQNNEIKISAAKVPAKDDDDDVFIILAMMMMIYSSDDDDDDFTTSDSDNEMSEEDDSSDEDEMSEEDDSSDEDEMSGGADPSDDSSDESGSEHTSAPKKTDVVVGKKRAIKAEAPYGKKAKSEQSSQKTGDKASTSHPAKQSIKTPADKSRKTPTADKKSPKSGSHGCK
Kind of test: Inhibitory concentration against maize histone deacetylase 2. In a few lines: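 Maize HD2 deacetylase assay using [³H]acetate-prelabeled chicken reticulocyte histones (2 mg/mL, 10 µL) at 30 °C for 30 min. Released tritiated acetic acid was extracted with ethyl acetate after HCl/acetate stop, then scintillation counted. IC50 from triple determinations, given as mean ± SD of at least three experiments.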

Test [1] in a line: Selectivity for class IIa HDACs as ratio of IC50 for maize histone deacetylase 1-B and 1-A. Put shortly:
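Maize HD1-B (class I homologue) and HD1-A (class IIa homologue) were each assayed on [³H]acetate-prelabeled chicken reticulocyte histones for 30 min at 30 °C. Released [³H]acetate was extracted with ethyl acetate and scintillation counted. IC50s came from dilutions starting at 40 µM, at least three experiments. Selectivity = IC50(HD1-B)/IC50(HD1-A).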

A short description of test [2]: Inhibitory concentration against maize histone deacetylase 1-A (class IIa HDAC).
Test [3] in a line: Inhibitory concentration against maize histone deacetylase 1-B (class I HDAC).
Test [4] concerns the target T2, Histone deacetylase HD2 (Zea mays) (UniProt Q94F81).
T2 sequence (whole entry): T1 sequence (Q94F81 whole entry)
The test can be described thus: Inhibitory activity against maize histone deacetylase 2 at 20.2 uM. Put shortly: (§1)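 Maize HD2 enzyme preincubated at 30 °C, then incubated 30 min with [³H]acetate-prelabeled chicken reticulocyte core histones (10 µL of 2 mg/mL) as substrate. Reaction stopped with 1 M HCl/0.4 M acetate. Released [³H]acetic acid was extracted into ethyl acetate and counted by liquid scintillation. Percent inhibition at one fixed concentration; means of at least three separate experiments. Blank solvent served as negative control.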

Test [5] addresses T2, Histone deacetylase HD2 (Zea mays). Kind of test: Inhibitory activity against maize histone deacetylase 2 at 20.6 uM. In a few lines: as §1
For test [6] the target is unchanged. The settings on record: 22.2 uM.
The target is the same in test [7]. The test can be described thus: Inhibitory activity against maize histone deacetylase 2 at 23.7 uM. In a few lines:
as §1

The target is the same in test [8]. The test can be described thus: Inhibitory activity against maize histone deacetylase 2 at 25.2 uM. In a few lines:
as §1

The target is the same in test [9]. Kind of test: Inhibitory activity against maize histone deacetylase 2 at 23.3 uM. Put shortly: as §1
The target is the same in test [10]. The test can be described thus: Inhibitory activity against maize histone deacetylase 2 at 23.6 uM. In a few lines: as §1
For test [11] the target is unchanged. The test can be described thus: Inhibitory activity against maize histone deacetylase 2 at 20.5 uM. In a few lines:
as §1

Test [12] has the same target. The test can be described thus: Inhibitory activity against maize histone deacetylase 2 at 26 uM. Put shortly: as §1
Test [13] shares this target. The test can be described thus: Inhibitory activity against maize histone deacetylase 2 at 24.8 uM. Put shortly:
as §1

For test [14] the target is unchanged. The test can be described thus: Inhibitory activity against maize histone deacetylase 2 at 24.5 uM. In a few lines: as §1
Test [15] shares this target. The test can be described thus: Inhibitory activity against maize histone deacetylase 2 at 40 uM. Put shortly: as §1
For test [16] the target is unchanged. Kind of test: Inhibitory activity against maize histone deacetylase 2 at 21.1 uM. Put shortly: as §1

Structures are written as SMILES.

`Cn1cc(/C=C/C(=O)c2cccc(OC(F)(F)F)c2)cc1/C=C/C(=O)NO`: the IC50 on Histone deacetylase HD2 is 176 µM; in test [2], 90 µM; in test [3] it was 298 µM. In addition, the SI in test [1] amounted to 3.3. Besides, the inhibition in test [4] amounted to 19.5%.
Take `Cn1cc(/C=C/C(=O)c2ccc(-c3ccccc3)cc2)cc1/C=C/C(=O)NO`: the IC50 on Histone deacetylase HD2 amounted to 26.5 µM; in [2] it was 2.2 µM; in test [3], 31.8 µM. In addition, in test [1], the SI came to 14.4. In test [5], this compound yielded an inhibition of 34%.
`CC(/C=C/C(=O)NO)=C\[C@@H](C)C(=O)c1ccc(N(C)C)cc1` [TRICHOSTATIN]: the IC50 in test [2] came out at 0.0008 µM; in [3] it was 0.0004 µM.
Take `Cn1cc(/C=C/C(=O)c2cccc3ccccc23)cc1/C=C/C(=O)NO`: the IC50 stood at 0.2 µM against Histone deacetylase HD2, 0.01 µM in test [2] and 0.33 µM in [3]. In addition, the SI in [1] came to 33. The compound further displayed an inhibition in [6] of 92%.
Regarding `CC/C(=C\c1cc(/C=C/C(=O)NO)n(C)c1)C(=O)c1ccccc1`, the results for the IC50 (against Histone deacetylase HD2; in test [2]; in test [3]) were 0.42 µM, 0.22 µM and 4.5 µM, respectively. The SI in test [1] came to 20.4. In test [7], this compound registered an inhibition of 93%.
For the compound `Cn1cc(/C=C/C(=O)c2ccc3ccccc3c2)cc1/C=C/C(=O)NO`, the IC50 against Histone deacetylase HD2 came to 1.8 µM; in [2] it was 0.04 µM. Besides, the SI in test [1] amounted to 45. In [8], this compound registered an inhibition of 62.9%.
Turning to `Cn1cc(/C=C/C(=O)c2ccc(Cl)cc2)cc1/C=C/C(=O)NO`, the IC50 is 18.6 µM in test [2] and 29.4 µM in [3]. The same compound showed an inhibition in test [9] of 45.5%.
`COc1ccc(C(=O)/C=C/c2cc(/C=C/C(=O)NO)n(C)c2)cc1`: the values for the IC50 (at Histone deacetylase HD2; in test [2]; in [3]) were 0.57 µM, 0.79 µM and 0.8 µM, respectively. Further, in test [10], the inhibition stood at 74.2%.
For the compound `Cn1cc(/C=C/C(=O)c2ccc(Br)cc2)cc1/C=C/C(=O)NO`, the values for the IC50 (against Histone deacetylase HD2; in test [2]; in test [3]) were 28.5 µM, 20.3 µM and 24.3 µM, respectively. Besides, the inhibition in [11] came to 41.7%.
`Cn1cc(/C=C/C(=O)c2ccccc2)cc1/C=C/C(=O)NO`: the IC50 in test [2] is 0.19 µM; in test [3], 0.26 µM. The compound also had an inhibition in [12] of 92.3%.
Regarding `Cn1cc(/C=C/C(=O)c2ccccc2Br)cc1/C=C/C(=O)NO`, the IC50 worked out at 0.36 µM on Histone deacetylase HD2, 0.21 µM in test [2] and 0.18 µM in test [3]. This compound also returned an inhibition in test [11] of 92.4%.
In the case of `Cn1cc(/C=C/C(=O)c2ccccc2Cl)cc1/C=C/C(=O)NO`, in [1], the SI amounted to 32. The IC50 came out at 0.05 µM in test [2] and 1.6 µM in test [3]. This compound also gave an inhibition in test [9] of 79.1%.
For `Cc1ccccc1C(=O)/C=C/c1cc(/C=C/C(=O)NO)n(C)c1`, the SI in test [1] was found to be 6.5. Moreover, the IC50 in test [2] came out at 0.06 µM; in [3], 0.39 µM. The compound further returned an inhibition in test [13] of 96%.
For the compound `C/C(=C\c1cc(/C=C/C(=O)NO)n(C)c1)C(=O)c1ccccc1`, the IC50 is 0.68 µM at Histone deacetylase HD2, 0.78 µM in test [2] and 0.57 µM in [3]. In addition, the inhibition in [13] came to 89.9%.
Consider `COc1cccc(C(=O)/C=C/c2cc(/C=C/C(=O)NO)n(C)c2)c1`, for which the IC50 is 0.54 µM against Histone deacetylase HD2, 0.39 µM in [2] and 0.6 µM in test [3]. The compound further registered an inhibition in [10] of 78.2%.
As to `Cn1cc(/C=C/C(=O)c2ccc(F)cc2)cc1/C=C/C(=O)NO`, the results for the IC50 (on Histone deacetylase HD2; in test [2]; in test [3]) were 35.3 µM, 15.7 µM and 24.9 µM, respectively. In addition, the inhibition in test [14] came to 33.2%.
Turning to `Cn1cc(/C=C/C(=O)c2cccc(F)c2)cc1/C=C/C(=O)NO`, the results for the IC50 (at Histone deacetylase HD2; in [2]; in [3]) were 22 µM, 0.22 µM and 38.8 µM, respectively. The SI in test [1] stood at 176. Moreover, the inhibition in [14] worked out at 56.5%.
As for `Cn1cc(/C=C/C(=O)c2cccc(Br)c2)cc1/C=C/C(=O)NO`, the IC50 at Histone deacetylase HD2 was 2.1 µM; in [2], 1.6 µM; in [3], 1.1 µM. In addition, in test [11], the inhibition turned out to be 76.8%.
As for `Cc1ccc(C(=O)/C=C/c2cc(/C=C/C(=O)NO)n(C)c2)cc1`, the SI in test [1] was found to be 9.6. For the same compound, the IC50 in test [2] was determined as 0.5 µM; in test [3], 4.8 µM. The compound further displayed an inhibition in [13] of 65%.
Turning to `O=C(CCCCCCC(=O)Nc1ccc([C@H]2O[C@@H](CSc3nc(-c4ccccc4)c(-c4ccccc4)o3)C[C@@H](c3ccc(CO)cc3)O2)cc1)NO` [TUBACIN], the IC50 against Histone deacetylase HD2 was determined as 2 µM; in test [2], 0.45 µM; in test [3] it was 0.98 µM. The SI in test [1] was 2.2. The same compound registered an inhibition in test [15] of 92.9%.
Take `Cc1cccc(C(=O)/C=C/c2cc(/C=C/C(=O)NO)n(C)c2)c1`: in [1], the SI was 14.7. Further, the IC50 was determined as 0.17 µM in test [2] and 2.5 µM in test [3]. This compound showed an inhibition in test [13] of 72%.
Turning to `COc1ccccc1C(=O)/C=C/c1cc(/C=C/C(=O)NO)n(C)c1`, the IC50 on Histone deacetylase HD2 worked out at 0.25 µM; in test [2], 0.16 µM; in test [3] it was 0.17 µM. Also, the inhibition in [10] amounted to 95.7%.
Consider `Cn1cc(/C=C/C(=O)c2cccc(Cl)c2)cc1/C=C/C(=O)NO`, for which, in test [1], the SI is 71.4. Also, the IC50 amounted to 0.44 µM in test [2] and 31.4 µM in [3]. Besides, in test [9], the inhibition came to 49%.
For the compound `Cn1cc(/C=C/C(=O)c2ccccc2F)cc1/C=C/C(=O)NO`, the IC50 against Histone deacetylase HD2 was found to be 7.1 µM; in [2] it was 0.1 µM; in [3] it was 3.4 µM. Moreover, the SI in test [1] worked out at 34. Further, the inhibition in test [14] was 73.9%.
Take `Cn1cc(/C=C/C(=O)c2cccc(C(F)(F)F)c2)cc1/C=C/C(=O)NO`: the IC50 at Histone deacetylase HD2 turned out to be 49 µM; in [2], 9.3 µM; in [3], 159 µM. Moreover, the SI in test [1] was found to be 17.1. This compound also displayed an inhibition in [16] of 46.1%.

A word on the IC50: it is the concentration at which inhibition is half-maximal. By inhibition is commonly meant the relative decrease from the control value, in per cent.

For the origin of these results see ChEMBL document CHEMBL1144421, “Class II (IIa)-selective histone deacetylase inhibitors. 1. Synthesis and biological evaluation of novel (aryloxopropenyl)pyrrolyl hydroxyamides” (J Med Chem, 2005).
